What all share (assay type): functional
The test system of assay [1] is Staphylococcus aureus. As to the kind of experiment: In vitro minimum inhibitory concentration against Staphylococcus aureus UBMS 90-3 (sensitive). The essentials: (§1)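 Agar dilution on Mueller–Hinton II agar; inoculum (1-5) × 10^5 CFU/mL; antibiotic concentrations 32–0.004 µg/mL; plates incubated 18 h at 35 °C in forced-air incubator. MIC taken as lowest concentration inhibiting growth of the test organism (tetracycline-sensitive and tetracycline-resistant strains).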

Assay [2] deals with Staphylococcus aureus. As to the kind of experiment: In vitro minimum inhibitory concentration against Staphylococcus aureus UBMS 90-1 (tet M ribosomal protection). The essentials:
as §1

Assay [3] relates to Staphylococcus aureus. Briefly: In vitro minimum inhibitory concentration against Staphylococcus aureus smith (sensitive). The essentials:
as §1

Assay [4] deals with Escherichia coli. As to the kind of experiment: In vitro minimum inhibitory concentration against Escherichia coli J3272 (tet D efflux). The gist of the method:
as §1

In assay [5] the test system is Escherichia coli. Briefly: In vitro minimum inhibitory concentration against Escherichia coli PRP-1 (tet A efflux). The gist of the method:
as §1

In assay [6] the test system is Escherichia coli. Briefly: In vitro minimum inhibitory concentration against Escherichia coli UBMS 90-4 (tet M ribosomal protection). The gist of the method:
as §1

The next assay deals with Enterococcus faecalis. Briefly: In vitro minimum inhibitory concentration against Enterococcus faecalis ATCC 29212. The essentials: as §1
Assay [7] deals with Staphylococcus aureus. As to the kind of experiment: In vitro minimum inhibitory concentration against Staphylococcus aureus UBMS 88-7 (tet K efflux). The gist of the method: as §1
Assay [8] has as its system Escherichia coli. As to the kind of experiment: In vitro minimum inhibitory concentration against Escherichia coli UBMS 88-1 (tet B efflux). The essentials: as §1
The subject of assay [9] is Escherichia coli. Briefly: In vitro minimum inhibitory concentration against Escherichia coli J3272 (tet C efflux). The gist of the method: as §1
The test system of assay [10] is Escherichia coli. Briefly: In vitro minimum inhibitory concentration against Escherichia coli UBMS 90-5 (sensitive). The gist of the method: as §1

The values that follow come from ChEMBL document CHEMBL1127493, “Glycylcyclines. 1. A new generation of potent antibacterial agents through modification of 9-aminotetracyclines” (1994).

Structures are written as SMILES.

Consider `CN(C)CC(=O)Nc1ccc2c(c1O)C(=O)C1=C(O)[C@]3(O)C(O)=C(C(N)=O)C(=O)[C@@H](N(C)C)C3CC1C2.Cl` (stereo partly specified), for which the MIC (commonly the smallest concentration in the dilution series that meets the test's criterion for growth inhibition) against Staphylococcus aureus [1] was determined as 0.06 µg/mL; in the assay with Staphylococcus aureus [2] it was 0.12 µg/mL; with Staphylococcus aureus [3], 0.12 µg/mL; with Escherichia coli [4], 0.12 µg/mL; in the assay on Escherichia coli [5], 1 µg/mL; in the assay on Escherichia coli [6] it was 0.12 µg/mL. Also, the MIC with Enterococcus faecalis is 0.03 µg/mL; against Staphylococcus aureus [7] it was 1 µg/mL; in the assay on Escherichia coli [8], 0.25 µg/mL; against Escherichia coli [9], 0.5 µg/mL; against Escherichia coli [10], 0.12 µg/mL.
